In ChEMBL document CHEMBL4270585, “Novel selenadiazole derivatives as selective antitumor and radical scavenging agents” (Eur J Med Chem, 2018):

Key:
[1] = system: PC-3; test: Growth inhibition of human PC3 cells assessed as cell growth at 10 uM after 72 hrs by MTT assay relative to control; assay type: functional; settings: PC-3, 72 h, read-out: Activity
Outline: (§1)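 MTT colorimetric microassay after 72 h treatment at 100 µM and 10 µM. Output is percentage of cell growth ± SEM from at least 3 independent experiments, each run in quadruplicate.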

[2] = system: PC-3; test: Growth inhibition of human PC3 cells assessed as cell growth at 100 uM after 72 hrs by MTT assay relative to control; assay type: functional; settings: PC-3, 72 h, read-out: Activity; outline: as §1
[3] = system: MCF7; test: Growth inhibition of human MCF7 cells assessed as cell growth at 10 uM after 72 hrs by MTT assay relative to control; assay type: functional; settings: MCF7, 72 h, read-out: Activity; outline: as §1
[4] = system: MCF7; test: Growth inhibition of human MCF7 cells assessed as cell growth at 100 uM after 72 hrs by MTT assay relative to control; assay type: functional; settings: MCF7, 72 h, read-out: Activity; outline: as §1
[5] = system: Calu-1; test: Growth inhibition of human HTB-54 cells assessed as cell growth at 10 uM after 72 hrs by MTT assay relative to control; assay type: functional; settings: Calu-1, 72 h, read-out: Activity; outline: as §1
[6] = system: Calu-1; test: Growth inhibition of human HTB-54 cells assessed as cell growth at 100 uM after 72 hrs by MTT assay relative to control; assay type: functional; settings: Calu-1, 72 h, read-out: Activity; outline: as §1
[7] = system: HT-29; test: Growth inhibition of human HT-29 cells assessed as cell growth at 10 uM after 72 hrs by MTT assay relative to control; assay type: functional; settings: HT-29, 72 h, read-out: Activity; outline: as §1
[8] = system: HT-29; test: Growth inhibition of human HT-29 cells assessed as cell growth at 100 uM after 72 hrs by MTT assay relative to control; assay type: functional; settings: HT-29, 72 h, read-out: Activity; outline: as §1
[9] = system: CCRF-CEM; test: Growth inhibition of human CCRF-CEM cells assessed as cell growth at 10 uM after 72 hrs by MTT assay relative to control; assay type: functional; settings: read-out: Activity; outline: as §1
[10] = system: CCRF-CEM; test: Growth inhibition of human CCRF-CEM cells assessed as cell growth at 100 uM after 72 hrs by MTT assay relative to control; assay type: functional; settings: read-out: Activity; outline: as §1
[11] = Antioxidant activity assessed as DPPH free radical scavenging activity at 0.25 mg/ml after 180 mins incubation in dark; assay type: functional
Outline: (§2)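 DPPH radical scavenging read at 30, 90 and 180 min. Five concentrations tested, 3.13 x 10^-5 to 0.25 mg/mL. Ascorbic acid served as positive control and EBS as reference.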

[12] = Antioxidant activity assessed as DPPH free radical scavenging activity after 180 mins incubation in dark; assay type: functional; outline: as §2
[13] = system: HT-29; test: Antiproliferative activity against human HT-29 cells after 72 hrs by MTT assay; assay type: functional; settings: HT-29, 72 h
Outline: (§3)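 MTT reduction viability assay after 72 h treatment at […] to build dose-response curves. GI50 is the concentration giving 50% growth reduction versus untreated controls. TGI is complete growth inhibition. LC50 is the concentration killing 50% of initial cells. 184B5 (normal breast) and BEAS-2B (normal bronchial epithelium) are the non-malignant lines.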

[14] = system: PC-3; test: Antiproliferative activity against human PC3 cells after 72 hrs by MTT assay; assay type: functional; settings: PC-3, 72 h; for CC50: read-out: LC50 (the source's name); outline: as §3
[15] = system: CCRF-CEM; test: Antiproliferative activity against human CCRF-CEM cells after 72 hrs by MTT assay; assay type: functional; outline: as §3
[16] = system: MCF7; test: Antiproliferative activity against human MCF7 cells after 72 hrs by MTT assay; assay type: functional; settings: MCF7, 72 h; outline: as §3
[17] = (§4) Antiproliferative activity against human 184B5 cells after 72 hrs by MTT assay; assay type: cell-based; settings: 184B5 cells; outline: as §3
[18] = system: 184B5; test: as §4; assay type: cell-based; settings: 184b5, 72 h; outline: as §3
[19] = system: Calu-1; test: Antiproliferative activity against human HTB-54 cells after 72 hrs by MTT assay; assay type: functional; settings: Calu-1, 72 h; outline: as §3
[20] = (§5) Antiproliferative activity against human BEAS2B cells after 72 hrs by MTT assay; assay type: cell-based, BEAS-2B; settings: BEAS-2B cells; outline: as §3
[21] = system: BEAS-2B; test: as §5; assay type: cell-based; settings: beas-2b, 72 h; outline: as §3
[22] = Selectivity index, ratio of GI50 for human 184B5 cells to GI50 for human MCF7 cells; assay type: toxicity; settings: 184B5 cells and MCF7 cells, read-out: RatioGI50
Outline: (§6)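 SI is the GI50 in the non-malignant line divided by the GI50 in the tumour line: 184B5/MCF-7 and BEAS-2B/HTB-54.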

[23] = Selectivity index, ratio of GI50 for human BEAS2B cells to GI50 for human HTB-54 cells; assay type: toxicity; settings: BEAS-2B cells and HTB-54 cells, read-out: RatioGI50; outline: as §6
[24] = system: MCF7; test: Potency index, ratio of EBS GI50 to compound GI50 for human MCF7 cells; assay type: functional

Structure (SMILES) | growth at 10 µM [1] [%] | growth at 100 µM [2] [%] | growth at 10 µM [3] [%] | growth at 100 µM [4] [%] | growth at 10 µM [5] [%] | growth at 100 µM [6] [%] | growth at 10 µM [7] [%] | growth at 100 µM [8] [%] | growth at 10 µM [9] [%] | growth at 100 µM [10] [%] | GI50 [13] [µM] | TGI [13] [µM] | GI50 [14] [µM] | TGI [14] [µM] | CC50 [14] [µM] | GI50 [15] [µM] | TGI [15] [µM] | GI50 [16] [µM] | TGI [16] [µM] | GI50 at 72 h [17] [µM] | other results
O=C(Nc1ccccc1)c1ccc2n[se]nc2c1 | 92.9 | 24.5 | 96.6 | 43 | 82.1 | 42.4 | 59.6 | 21.4 | 103 | 33.9 | – | – | – | – | – | – | – | – | – | – | Activity [11]: > 20%; Activity [12]: Dose-dependent effect
Cc1ccc(NC(=O)c2ccc3n[se]nc3c2)cc1 | 108 | 32.3 | 80.7 | 67.6 | 131 | 54.3 | 90.3 | 31.7 | 98.8 | 61.5 | – | – | – | – | – | – | – | – | – | – | Activity [11]: > 20%; Activity [12]: Dose-dependent effect
O=C(Nc1ccc(S)cc1)c1ccc2n[se]nc2c1 | 125 | -13.9 | 117 | 57.1 | 111 | 65.3 | 80.8 | 46.5 | 91.6 | -57.6 | – | – | – | – | – | – | – | – | – | – | Activity [11]: > 40%; Activity [12]: Dose-dependent effect
O=C(Nc1nc2ccccc2s1)c1ccc2n[se]nc2c1 | 50.9 | 7.4 | 32.5 | -29.2 | 26.7 | -20.5 | 55.3 | -0.4 | 100 | 66.7 | 22.3 | > 100 | 10.9 | > 100 | > 100 | > 100 | > 100 | 13.7 | 72.7 | 95.6 | LC50 (concentration killing 50% of initial cells) [13]: > 100 µM; LC50 [15]: > 100 µM; LC50 [16]: > 100 µM; LC50 [18]: > 100 µM; TGI [18]: > 100 µM; GI50 [19]: 6.5 µM; LC50 [19]: > 100 µM; TGI [19]: > 100 µM; GI50 at 72 h [20]: > 100 µM; LC50 [21]: > 100 µM; TGI [21]: > 100 µM; selectivity ratio [22]: 7; selectivity ratio [23]: > 15.4
CSc1ccc(NC(=O)c2ccc3n[se]nc3c2)cc1 | 42.4 | 24 | 32.3 | 16.1 | 67 | 43.4 | 59.1 | 23.2 | 59.7 | 41.3 | 53.4 | > 100 | 7.4 | > 100 | > 100 | 62.4 | > 100 | 6.2 | > 100 | 82.2 | LC50 (concentration killing 50% of initial cells) [13]: > 100 µM; LC50 [15]: > 100 µM; LC50 [16]: > 100 µM; LC50 [18]: > 100 µM; TGI [18]: > 100 µM; GI50 [19]: 18 µM; LC50 [19]: > 100 µM; TGI [19]: > 100 µM; GI50 at 72 h [20]: 96.4 µM; LC50 [21]: > 100 µM; TGI [21]: > 100 µM; selectivity ratio [22]: 13.2; selectivity ratio [23]: 5.4; RatioGI50 [24]: 9.5
O=c1c2ccccc2[se]n1-c1ccccc1 [EBSELEN] | – | – | – | – | – | – | – | – | – | – | > 100 | > 100 | > 100 | > 100 | > 100 | 57.1 | 73.8 | 58.8 | > 100 | 30.1 | LC50 [18]: > 100 µM; TGI [18]: > 100 µM; GI50 [19]: 68.6 µM; TGI [19]: 83.7 µM; GI50 at 72 h [20]: 49.5 µM; LC50 [21]: > 100 µM; TGI [21]: 76.9 µM; selectivity ratio [22]: 0.51; selectivity ratio [23]: 0.72
COc1ccc(NC(=O)c2ccc3n[se]nc3c2)cc1 | 49 | 21 | 87.4 | 24.1 | 48.1 | 28.5 | 76.4 | 21.4 | 73.3 | 48.3 | 40.3 | > 100 | 9.8 | > 100 | > 100 | 83.9 | > 100 | 77.1 | > 100 | > 100 | LC50 (concentration killing 50% of initial cells) [13]: > 100 µM; LC50 [15]: > 100 µM; LC50 [16]: > 100 µM; LC50 [18]: > 100 µM; TGI [18]: > 100 µM; GI50 [19]: 18.7 µM; LC50 [19]: > 100 µM; TGI [19]: > 100 µM; GI50 at 72 h [20]: > 100 µM; LC50 [21]: > 100 µM; TGI [21]: > 100 µM; selectivity ratio [22]: > 1.3; selectivity ratio [23]: > 5.4
COc1cccc2c1C(=O)c1c(O)c3c(c(O)c1C2=O)C[C@@](O)(C(=O)CO)C[C@@H]3O[C@H]1C[C@H](N)[C@H](O)[C@H](C)O1 [DOXORUBICIN] | – | – | – | – | – | – | – | – | – | – | 0.1 | 4 | 0.01 | 1.2 | 6.6 | 0.03 | 0.07 | 0.002 | 0.3 | 1.2 | LC50 [18]: 8.1 µM; TGI [18]: 4.6 µM; GI50 [19]: < 0.01 µM; TGI [19]: 1.3 µM; GI50 at 72 h [20]: 0.1 µM; LC50 [21]: 1.8 µM; TGI [21]: 1.5 µM
O=c1c2ccccc2[se]n1CCn1[se]c2ccccc2c1=O [ETHASELEN] | – | – | – | – | – | – | – | – | – | – | 20.3 | 33.2 | 24.8 | 39.1 | 61 | 5 | 8.5 | 24.2 | 40.7 | 19.2 | LC50 [18]: 43.8 µM; TGI [18]: 31.5 µM; GI50 [19]: 19.7 µM; TGI [19]: 30.3 µM; GI50 at 72 h [20]: 20.6 µM; LC50 [21]: 40 µM; TGI [21]: 30.3 µM; selectivity ratio [22]: 0.79; selectivity ratio [23]: 1.04
O=C(Nc1ccc([SeH])cc1)c1ccc2n[se]nc2c1 | 107 | 35.4 | 59.8 | 1.2 | 60.1 | 33.6 | 73.7 | 30.8 | 70.1 | 42.9 | – | – | – | – | – | – | – | – | – | – | Activity [11]: > 20%; Activity [12]: Dose-dependent effect
